From ChEMBL document CHEMBL2434864, “Synthesis and biological evaluation of phenyl substituted polyoxygenated xanthone derivatives as anti-hepatoma agents” (Eur J Med Chem, 2013)

How the values were obtained:
[1] = Cytotoxicity against human QSG7701 cells after 48 hrs by CCK-8 assay; format: cell-based; settings: QSG7701, 48 h
How it was run: (§1)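 Cells grown at 37 °C, 5% CO2 in medium with 10% FBS and penicillin/streptomycin: HepG-2 in MEM; QGY-7703, SMMC-7721 and QSG-7701 in 1640 medium. Seeded at 2×10^5 cells/well for 24 h, then exposed to varying compound concentrations or 1% DMSO vehicle for 48 h. CCK-8 added for 3 h more, absorbance read at 450 nm.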

SMMC-7721 = assay: Cytotoxicity against human SMMC7721 cells after 48 hrs by CCK-8 assay; format: functional, cell-based; settings: SMMC-7721, 48 h; how it was run: as §1
HepG2 = assay: Cytotoxicity against human HepG2 cells after 48 hrs by CCK-8 assay; format: functional, cell-based; settings: HepG2, 48 h; how it was run: as §1
[2] = Cytotoxicity against human QGY7703 cells after 48 hrs by CCK-8 assay; format: functional, cell-based; settings: QGY-7703, 48 h; how it was run: as §1
[3] = Growth inhibition of human QGY7703 cells at 10 uM after 48 hrs by CCK-8 assay relative to control; format: functional; settings: QGY-7703, 48 h, read-out: GI
How it was run: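 QGY-7703 cells were kept in 1640 medium with 10% FBS and penicillin/streptomycin at 37 °C, 5% CO2, then seeded at 2×10^5 cells/well for 24 h. They were treated once at 10 μM for 48 h, followed by CCK-8 for 3 h and A450. Values are percentage inhibition relative to untreated control cells.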

QGY-7703 [4] = assay: Induction of apoptosis in human QGY7703 cells assessed as late apoptotic cells at 30 uM after 48 hrs by Annexin V-FITC/propidium iodide staining-based flow cytometric analysis (reference value: 4.25%); format: functional
How it was run: (§2)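 QGY-7703 cells were seeded at 5×10^5 cells/mL for 24 h, then given 3.75, 7.5, 15 or 30 μM, or DMSO control, for 48 h. Floating and trypsinized adherent cells were pooled, washed twice in cold PBS and resuspended in binding buffer. They were stained with annexin V-FITC/PI for 15 min at room temperature in the dark and analysed by flow cytometry. Mean ± SD of three independent experiments.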

QGY-7703 [5] = assay: Induction of apoptosis in human QGY7703 cells assessed as early apoptotic cells at 30 uM after 48 hrs by Annexin V-FITC/propidium iodide staining-based flow cytometric analysis (reference value: 2.63%); format: functional; how it was run: as §2
QGY-7703 [6] = assay: Induction of apoptosis in human QGY7703 cells assessed as early apoptotic cells at 15 uM after 48 hrs by Annexin V-FITC/propidium iodide staining-based flow cytometric analysis (reference value: 2.63%); format: functional; how it was run: as §2
QGY-7703 [7] = assay: Induction of apoptosis in human QGY7703 cells assessed as late apoptotic cells at 15 uM after 48 hrs by Annexin V-FITC/propidium iodide staining-based flow cytometric analysis (reference value: 4.25%); format: functional; how it was run: as §2
QGY-7703 [8] = assay: Induction of apoptosis in human QGY7703 cells assessed as late apoptotic cells at 7.5 uM after 48 hrs by Annexin V-FITC/propidium iodide staining-based flow cytometric analysis (reference value: 4.25%); format: functional; how it was run: as §2
QGY-7703 [9] = assay: Induction of apoptosis in human QGY7703 cells assessed as early apoptotic cells at 7.5 uM after 48 hrs by Annexin V-FITC/propidium iodide staining-based flow cytometric analysis (reference value: 2.63%); format: functional; how it was run: as §2
QGY-7703 [10] = assay: Induction of apoptosis in human QGY7703 cells assessed as late apoptotic cells at 3.75 uM after 48 hrs by Annexin V-FITC/propidium iodide staining-based flow cytometric analysis (reference value: 4.25%); format: functional; how it was run: as §2
QGY-7703 [11] = assay: Induction of apoptosis in human QGY7703 cells assessed as early apoptotic cells at 3.75 uM after 48 hrs by Annexin V-FITC/propidium iodide staining-based flow cytometric analysis (reference value: 2.63%); format: functional; how it was run: as §2

SMILES: COc1ccc2c(=O)c3c(OC)cc(OC)c(-c4ccc(C)cc4)c3oc2c1OC
- IC50 [1]: 66.3 µM
- IC50 (SMMC-7721): 3.15 µM
- IC50 (HepG2): 24.6 µM
- IC50 [2]: 14.1 µM
- inhibition of growth at 10 µM [3]: 68.1%

SMILES: COc1ccc2c(=O)c3c(OC)cc(OC)c(-c4ccc(F)cc4)c3oc2c1OC
- inhibition of growth at 10 µM [3]: 13.9%

SMILES: COc1cc(OC)cc(-c2c(OC)cc(OC)c3c(=O)c4ccc(OC)c(OC)c4oc23)c1
- IC50 [1]: 33.1 µM
- IC50 (SMMC-7721): 31.5 µM
- IC50 (HepG2): 45 µM
- IC50 [2]: 31.9 µM
- inhibition of growth at 10 µM [3]: 58%

SMILES: COc1ccc2c(=O)c3c(OC)cc(OC)c(-c4ccc(S(C)(=O)=O)cc4)c3oc2c1OC
- inhibition of growth at 10 µM [3]: 1.59%

SMILES: COc1ccc2c(=O)c3c(OC)cc(OC)c(-c4ccc(C(F)(F)F)cc4)c3oc2c1OC
- inhibition of growth at 10 µM [3]: 5.23%

SMILES: COc1ccc2c(=O)c3c(OC)cc(OC)c(-c4cccc(C#N)c4)c3oc2c1OC
- inhibition of growth at 10 µM [3]: -4.17%

SMILES: COc1ccc2c(=O)c3c(OC)cc(OC)c(-c4ccccc4OC(F)(F)F)c3oc2c1OC
- inhibition of growth at 10 µM [3]: 33%

SMILES: O=c1[nH]cc(F)c(=O)[nH]1 [FLUOROURACIL]
- IC50 [1]: 0.6 µM
- IC50 (SMMC-7721): 14.6 µM
- IC50 (HepG2): 12.5 µM
- IC50 [2]: 15.7 µM

SMILES: COc1ccc2c(=O)c3c(OC)cc(OC)c(-c4cccnc4)c3oc2c1OC
- inhibition of growth at 10 µM [3]: 18%

SMILES: COc1cc(OC)c2c(=O)c3ccc(OC)c(OC)c3oc2c1
- inhibition of growth at 10 µM [3]: 14.1%

SMILES: COc1ccc2c(=O)c3c(OC)cc(OC)c(-c4ccccc4)c3oc2c1OC
- Activity (QGY-7703 [4]): 23.27%
- Activity (QGY-7703 [5]): 15.81%
- Activity (QGY-7703 [6]): 10.58%
- Activity (QGY-7703 [7]): 18.82%
- Activity (QGY-7703 [8]): 12.12%
- Activity (QGY-7703 [9]): 8.63%
- Activity (QGY-7703 [10]): 4.6%
- Activity (QGY-7703 [11]): 2.61%
- IC50 [1]: > 100 µM
- IC50 (SMMC-7721): 7.5 µM
- IC50 (HepG2): 19.2 µM
- IC50 [2]: 6.27 µM
- inhibition of growth at 10 µM [3]: 66.5%

SMILES: CCc1ccc(-c2c(OC)cc(OC)c3c(=O)c4ccc(OC)c(OC)c4oc23)cc1
- IC50 [1]: 69.2 µM
- IC50 (SMMC-7721): 16.4 µM
- IC50 (HepG2): 28 µM
- IC50 [2]: 22.6 µM
- inhibition of growth at 10 µM [3]: 77.1%

SMILES: COc1ccc2c(=O)c3c(OC)cc(OC)c(-c4ccc(C(C)(C)C)cc4)c3oc2c1OC
- IC50 [1]: > 100 µM
- IC50 (SMMC-7721): 18.2 µM
- IC50 (HepG2): 39.2 µM
- IC50 [2]: 33.1 µM
- inhibition of growth at 10 µM [3]: 56.3%

SMILES: COc1ccc2c(=O)c3c(OC)cc(OC)c(-c4cccc(C)c4)c3oc2c1OC
- IC50 [1]: > 100 µM
- IC50 (SMMC-7721): 14.8 µM
- IC50 (HepG2): 5 µM
- IC50 [2]: 13.3 µM
- inhibition of growth at 10 µM [3]: 51.4%

SMILES: COc1ccc2c(=O)c3c(OC)cc(OC)c(-c4ccc(C(C)C)cc4)c3oc2c1OC
- IC50 [1]: > 100 µM
- IC50 (SMMC-7721): 20.1 µM
- IC50 (HepG2): 32.5 µM
- IC50 [2]: 26.1 µM
- inhibition of growth at 10 µM [3]: 52.7%

SMILES: COc1ccc2c(=O)c3c(OC)cc(OC)c(-c4ccc(C=O)cc4)c3oc2c1OC
- inhibition of growth at 10 µM [3]: 19.7%

SMILES: COc1ccc2c(=O)c3c(OC)cc(OC)c(-c4cc(F)cc(F)c4)c3oc2c1OC
- inhibition of growth at 10 µM [3]: 11.2%

SMILES: COc1ccc2c(=O)c3c(OC)cc(OC)c(-c4cccc(F)c4)c3oc2c1OC
- inhibition of growth at 10 µM [3]: 35.2%

SMILES: COc1cccc(-c2c(OC)cc(OC)c3c(=O)c4ccc(OC)c(OC)c4oc23)c1
- IC50 [1]: 48.1 µM
- IC50 (SMMC-7721): 10.6 µM
- IC50 (HepG2): 28.7 µM
- IC50 [2]: 11.9 µM
- inhibition of growth at 10 µM [3]: 55.2%

SMILES: COc1ccc2c(=O)c3c(OC)cc(OC)c(-c4ccc(F)c(F)c4)c3oc2c1OC
- inhibition of growth at 10 µM [3]: 5.85%

SMILES: COc1ccc2c(=O)c3c(OC)cc(OC)c(-c4ccc(C(C)=O)cc4)c3oc2c1OC
- inhibition of growth at 10 µM [3]: 13.2%

SMILES: COc1ccc2c(=O)c3c(OC)cc(OC)c(-c4cccc(C=O)c4)c3oc2c1OC
- inhibition of growth at 10 µM [3]: 13%

SMILES: COc1ccc2c(=O)c3c(OC)cc(OC)c(-c4ccc(OC(F)(F)F)cc4)c3oc2c1OC
- inhibition of growth at 10 µM [3]: 0.53%

SMILES: COc1ccc2c(=O)c3c(OC)cc(OC)c(-c4cc(C)ccc4C)c3oc2c1OC
- IC50 [1]: 90.7 µM
- IC50 (SMMC-7721): 17 µM
- IC50 (HepG2): 28.6 µM
- IC50 [2]: 24.6 µM
- inhibition of growth at 10 µM [3]: 54.3%

SMILES: COc1ccc2c(=O)c3c(OC)cc(OC)c(-c4cc(C(F)(F)F)cc(C(F)(F)F)c4)c3oc2c1OC
- inhibition of growth at 10 µM [3]: 14.2%

SMILES: COC(=O)c1ccc(-c2c(OC)cc(OC)c3c(=O)c4ccc(OC)c(OC)c4oc23)cc1
- inhibition of growth at 10 µM [3]: -5.48%

SMILES: COc1ccc2c(=O)c3c(OC)cc(OC)c(-c4cccc(C(F)(F)F)c4)c3oc2c1OC
- inhibition of growth at 10 µM [3]: 30%

SMILES: COc1ccc2c(=O)c3c(OC)cc(OC)c(-c4ccc(C#N)cc4)c3oc2c1OC
- inhibition of growth at 10 µM [3]: -1.84%

SMILES: COc1ccc2c(=O)c3c(OC)cc(OC)c(-c4cc(F)ccc4F)c3oc2c1OC
- inhibition of growth at 10 µM [3]: 17.4%

SMILES: COc1ccc2c(=O)c3c(OC)cc(OC)c(-c4ccccc4F)c3oc2c1OC
- IC50 [1]: 20.7 µM
- IC50 (SMMC-7721): 26.8 µM
- IC50 (HepG2): 48.9 µM
- IC50 [2]: 39.6 µM
- inhibition of growth at 10 µM [3]: 52.4%
